Data published in ChEMBL document CHEMBL1177799 (Bioorg Med Chem Lett, 2010).

The compounds below were run against Adenosine receptor A2a (Homo sapiens, UniProt P29274) (assay: Displacement of [3H]-ZM241385 from human adenosine A2A receptor expressed in CHO-K1 cells after 1 hr by scintillation counting).
Type: cell-based

Chain of Adenosine receptor A2a (P29274 whole entry): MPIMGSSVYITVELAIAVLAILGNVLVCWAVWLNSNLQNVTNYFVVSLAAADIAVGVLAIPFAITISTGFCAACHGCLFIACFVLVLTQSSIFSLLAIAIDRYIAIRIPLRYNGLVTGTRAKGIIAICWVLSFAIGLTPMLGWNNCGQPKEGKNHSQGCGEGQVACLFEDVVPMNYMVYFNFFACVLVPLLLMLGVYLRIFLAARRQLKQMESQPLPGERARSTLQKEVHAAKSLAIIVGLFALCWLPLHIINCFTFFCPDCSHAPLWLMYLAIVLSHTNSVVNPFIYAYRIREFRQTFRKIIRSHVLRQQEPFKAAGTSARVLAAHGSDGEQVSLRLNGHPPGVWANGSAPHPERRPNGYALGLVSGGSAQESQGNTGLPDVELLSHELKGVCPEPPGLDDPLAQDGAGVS

Ki	SMILES
50 nM	CCN(C(C)=O)c1ccc(OC)c2nc(NC(=O)c3ccc(C#N)cc3)sc12
92 nM	CCN(C(C)=O)c1ccc(OC)c2nc(NC(=O)c3ccc(S(C)(=O)=O)cc3)sc12
76 nM	CCN(C(C)=O)c1ccc(OC)c2nc(NC(=O)c3ccc(C(=O)N4CCOCC4)cc3)sc12
100 nM	CCN(C(C)=O)c1ccc(OC)c2nc(NC(=O)c3ccc(C(=O)N4CCCCC4)cc3)sc12
46 nM	CCN(C(C)=O)c1ccc(OC)c2nc(NC(=O)c3ccc(NS(C)(=O)=O)cc3)sc12

The next lines start with the compound.

SMILES	Ki
CCN(C(C)=O)c1ccc(Cl)c2nc(NC(=O)c3ccc(F)cc3)sc12	15 nM
COc1ccc(N(CC(=O)N(C)C)C(C)=O)c2sc(NC(=O)c3ccc(F)cc3)nc12	480 nM
CCN(C(C)=O)c1ccc(OC)c2nc(NC(=O)c3ccc(-n4cccn4)cc3)sc12	66 nM
COc1ccc(N(CC(=O)O)C(C)=O)c2sc(NC(=O)c3ccc(F)cc3)nc12	2200 nM

The compounds below were run against T1, Adenosine receptor A2b (Homo sapiens, UniProt P29275) (assay: Displacement of [3H]ZM241385 from human adenosine A2B receptor expressed in CHO cells after 1 hr by scintillation counting).
T1 sequence (P29275 whole entry): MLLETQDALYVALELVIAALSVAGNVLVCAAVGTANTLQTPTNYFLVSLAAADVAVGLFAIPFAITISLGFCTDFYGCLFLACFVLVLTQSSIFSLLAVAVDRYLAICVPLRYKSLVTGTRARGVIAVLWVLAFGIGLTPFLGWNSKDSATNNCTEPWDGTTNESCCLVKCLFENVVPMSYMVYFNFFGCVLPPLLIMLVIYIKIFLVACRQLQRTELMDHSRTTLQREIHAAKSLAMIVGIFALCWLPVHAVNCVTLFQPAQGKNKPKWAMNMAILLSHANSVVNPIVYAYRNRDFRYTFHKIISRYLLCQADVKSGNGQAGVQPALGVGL
Type: cell-based
Procedure, shortened: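 Whole CHO cells expressing human A2B receptor, harvested mechanically from 80% confluent flasks, frozen, then resuspended in assay buffer on assay day. Competition against [3H]ZM241385 (30 nM final), 1 h at room temperature with shaking. Harvest on 0.5% polyethyleneimine-treated filter plates, air-dried, scintillation counting.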

SMILES	Ki
CCN(C(C)=O)c1ccc(OC)c2nc(NC(=O)c3ccc(C#N)cc3)sc12	10 nM
CCN(C(C)=O)c1ccc(OC)c2nc(NC(=O)c3ccc(S(C)(=O)=O)cc3)sc12	19 nM
CCN(C(C)=O)c1ccc(OC)c2nc(NC(=O)c3ccc(C(=O)N4CCOCC4)cc3)sc12	7 nM
CCN(C(C)=O)c1ccc(OC)c2nc(NC(=O)c3ccc(C(=O)N4CCCCC4)cc3)sc12	4 nM
CCN(C(C)=O)c1ccc(OC)c2nc(NC(=O)c3ccc(-n4cccn4)cc3)sc12	18 nM
CCN(C(C)=O)c1ccc(OC)c2nc(NC(=O)c3ccc(NS(C)(=O)=O)cc3)sc12	22 nM

The compounds below were run against T1, Adenosine receptor A2b (assay: Antagonist activity at human adenosine A2B receptor expressed in CHO cells assessed as inhibition of adenosine-induced cAMP production).
Type: functional, cell-based
Procedure, shortened: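 CHO cells stably transfected with human A2B receptor, grown overnight as monolayer (7500 cells/well), washed with Krebs buffer, then exposed to compounds in Krebs buffer (final DMSO 1.1%) for 20–25 min. Wells emptied, cells lysed and cAMP measured with an enzyme-fragment complementation cAMP kit for adherent cells.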

IC50	SMILES
28 nM	CCN(C(C)=O)c1ccc(OC)c2nc(NC(=O)c3ccc(C#N)cc3)sc12
36 nM	CCN(C(C)=O)c1ccc(OC)c2nc(NC(=O)c3ccc(S(C)(=O)=O)cc3)sc12
21 nM	CCN(C(C)=O)c1ccc(OC)c2nc(NC(=O)c3ccc(C(=O)N4CCOCC4)cc3)sc12
16 nM	CCN(C(C)=O)c1ccc(OC)c2nc(NC(=O)c3ccc(C(=O)N4CCCCC4)cc3)sc12
37 nM	CCN(C(C)=O)c1ccc(OC)c2nc(NC(=O)c3ccc(NS(C)(=O)=O)cc3)sc12

Second part, the compound before the results:

SMILES	IC50
CCN(C(C)=O)c1ccc(Cl)c2nc(NC(=O)c3ccc(F)cc3)sc12	23 nM
COc1ccc(N(CC(=O)N(C)C)C(C)=O)c2sc(NC(=O)c3ccc(F)cc3)nc12	600 nM
CCN(C(C)=O)c1ccc(OC)c2nc(NC(=O)c3ccc(-n4cccn4)cc3)sc12	21 nM
COc1ccc(N(CC(=O)O)C(C)=O)c2sc(NC(=O)c3ccc(F)cc3)nc12	6000 nM

Each compound was assayed against T2, Adenosine receptor A1 (Homo sapiens, UniProt P30542) (assay: Displacement of [3H]-DPCPX from human adenosine A1 receptor expressed in CHO-K1 cells after 1 hr by scintillation counting).
T2 sequence (P30542 whole entry): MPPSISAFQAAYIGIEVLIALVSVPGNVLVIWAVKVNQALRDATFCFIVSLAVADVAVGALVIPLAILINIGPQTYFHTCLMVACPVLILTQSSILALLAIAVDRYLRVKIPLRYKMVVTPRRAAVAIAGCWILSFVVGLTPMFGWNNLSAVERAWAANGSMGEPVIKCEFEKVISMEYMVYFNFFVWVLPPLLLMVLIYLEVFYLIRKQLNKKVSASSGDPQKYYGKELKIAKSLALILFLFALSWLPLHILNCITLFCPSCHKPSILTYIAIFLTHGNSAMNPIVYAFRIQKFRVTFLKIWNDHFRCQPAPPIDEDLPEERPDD
Type: cell-based
Procedure, shortened: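 Commercial human A1 membranes (10 µg/well) in HEPES 50 mM, NaCl 100 mM, MgCl2 1 mM buffer; competition against [3H]-DPCPX (4.8 nM final), 1 h at room temperature with orbital shaking. Filtration harvest on polyethyleneimine-treated (0.5%) glass-fibre plates, air-dried, scintillation counting.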

Ki	SMILES
71 nM	CCN(C(C)=O)c1ccc(OC)c2nc(NC(=O)c3ccc(C#N)cc3)sc12
390 nM	CCN(C(C)=O)c1ccc(OC)c2nc(NC(=O)c3ccc(S(C)(=O)=O)cc3)sc12
160 nM	CCN(C(C)=O)c1ccc(OC)c2nc(NC(=O)c3ccc(C(=O)N4CCOCC4)cc3)sc12
300 nM	CCN(C(C)=O)c1ccc(OC)c2nc(NC(=O)c3ccc(C(=O)N4CCCCC4)cc3)sc12
110 nM	CCN(C(C)=O)c1ccc(OC)c2nc(NC(=O)c3ccc(NS(C)(=O)=O)cc3)sc12

The next lines start with the compound.

SMILES	Ki
CCN(C(C)=O)c1ccc(Cl)c2nc(NC(=O)c3ccc(F)cc3)sc12	30 nM
COc1ccc(N(CC(=O)N(C)C)C(C)=O)c2sc(NC(=O)c3ccc(F)cc3)nc12	1600 nM
CCN(C(C)=O)c1ccc(OC)c2nc(NC(=O)c3ccc(-n4cccn4)cc3)sc12	78 nM
COc1ccc(N(CC(=O)O)C(C)=O)c2sc(NC(=O)c3ccc(F)cc3)nc12	2600 nM
